# Hits are enriched below; roughly 1.3% of the tested compounds scored in any of these assays.
# EP2 modulator: modulators of human EP2 prostaglandin E2 receptor; hit rate 0.83% among 260,000; EP2-expressing cells, cAMP HTRF FRET, PGE2 co-stimulation; induction, % at 25 µM; P43116;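 active = compounds whose cAMP rise, as percent of the full-agonist control response, exceeds 60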;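 also: rat C6 glioma line stably carrying human EP2 under a CMV promoter; the protocol text gives 20 µM as final concentration; 100% = response of wells given 1 µM PGE2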
# Target sequence (P43116 whole entry, looked up): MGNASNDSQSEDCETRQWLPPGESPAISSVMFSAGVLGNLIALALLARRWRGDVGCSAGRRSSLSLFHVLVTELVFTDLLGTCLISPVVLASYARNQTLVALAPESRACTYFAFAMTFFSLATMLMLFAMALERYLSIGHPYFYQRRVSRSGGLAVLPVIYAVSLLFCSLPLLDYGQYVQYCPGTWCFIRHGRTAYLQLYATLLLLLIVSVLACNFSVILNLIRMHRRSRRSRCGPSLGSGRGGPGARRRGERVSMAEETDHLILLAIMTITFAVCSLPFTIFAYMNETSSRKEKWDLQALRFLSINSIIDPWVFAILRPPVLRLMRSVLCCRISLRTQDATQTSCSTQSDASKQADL
# EP2 antag: blocks the human prostaglandin E2 receptor EP2 | P43116 | C6 glioma cells expressing human EP2, cAMP TR-FRET; cells stimulated with saturating PGE2 | inhibition, % at 25 µM | hit rate 0.52% among 260,000 | AID 1422;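 active = percent inhibition above 40 after rounding to a whole number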;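 also: rat C6 glioma host cells with rolipram phosphodiesterase inhibitor present; the protocol text gives 20 µM as final concentration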
# NR2E3 ag-1: agonists of human nuclear receptor NR2E3. GST-NR2E3/biotin-RetCOR TR-FRET, 1536-well. inhibition of corepressor binding, % at 4.78 µM. hit rate 0.12% among 320,000;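 active = percent inhibition above the cutoff of mean plus 3 SD of all tested compounds, set per screening campaign, cut at about 20% in these data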;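 also: 0% = DMSO wells and 100% = biotin wells as full block of FRET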
#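 Material: NR2E3–RetCOR corepressor complex / Incubation: Compound–protein incubation for 5 h at 4 °C / Dosing: compound at 4.8 µM, single dose / Detection: time-resolved FRET / Benchmarks: high control biotin, low control 0.6% DMSO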
# NR2E3 ag-2: agonists of human NR2E3 nuclear receptor; Q9Y5X4; CHO-S Gal4-NCOR/VP16-NR2E3 two-hybrid, luciferase; inhibition of corepressor binding, % at 3.98 µM; hit rate 0.35% among 360,000; AID 602229;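 active = inhibition above the mean of all tested compounds plus 3 SD, cut at about 70% in these data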;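 also: 0% = DMSO with NR2E3 transfected cells and 100% = cells lacking NR2E3 construct; higher means lower luciferase signal from less NR2E3 corepressor binding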
# Furin inh: blocks human furin protease activity. hit rate 0.061% among 220,000. purified furin, fluorogenic substrate cleavage. P09958. AID 463115. inhibition, % at 20 µM or 30 µM; in the data active = inhibition above about 25%
# GASC-1 inh: inhibitors of human GASC-1 (JMJD2C) demethylase | Q9H3R0 | GST-JMJD2C(1-420) H3K9me3 demethylation, DELFIA europium | inhibition, % at 2.35 µM | hit rate 0.069% among 330,000 | AID 2099;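 active = more than half of a compound's replicate wells show inhibition beyond 50%, single wells judged on their own value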;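 also: signal counts dimethyl H3K9 product captured on neutravidin plate; 0% = median of DMSO wells and 100% = 0.3 times that DMSO median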
# EP2 confirm: EP2 receptor cAMP induction, counter-screens negative; shares compounds with EP2 modulator; C6 glioma EP2 cells, cAMP HTRF induction; plus low (about EC15) PGE2 agonist; calls only at 20 µM (by protocol); hit rate 47% among 1,300;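 active = cAMP induction above 50% in the main assay while under 30% in all four parallel counter assays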;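 also: rat C6 glioma cells stably expressing human EP2 receptor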
# Starred values were filed as active, the others as inactive; i = inactive; ? = inconclusive; · = not tested or not shown; + = active, no number; ! = not active in a repeat.
SMILES,EP2 modulator,EP2 antag,NR2E3 ag-1,NR2E3 ag-2,Furin inh,GASC-1 inh,EP2 confirm
CCn1c(CNc2cccc(Cl)c2)nnc1SCCN1CCOCC1,-29.6,10.2,·,·,·,·,·
c1ccc(-c2nn3c(C4CCCCC4)nnc3s2)cc1,73.1*,3.5,1.9,12.8,-15.4,9.6,+
CCOc1cccc(C2C(C(=O)c3ccc(C)o3)=C(O)C(=O)N2CCCN(C)C)c1 (stereo unspecified),-8.2,4.7,·,·,·,·,·
c1ccc(Cc2nnc(Sc3ccccc3)c3ccccc23)cc1,69.2*,27.3,6.4,-28.1,-24.6,-1.4,i
Cc1cc(C(=O)COC(=O)c2ccc(O)cc2O)c(C)n1-c1ccccc1,·,·,0.8,24.7,·,1.1,·
Cc1cccnc1N(C(=O)Nc1cccc(Cl)c1)C1=NCC(C)(C)S1,70.2*,2.6,-0.1,-5.2,-9.3,-11.5,+
O=C(Nc1ccccc1N1CCCCC1)c1ccc(Cl)c([N+](=O)[O-])c1,58.9,7.9,0.8,8.5,-2.9,5.2,+
CC[C@@H](Cn1nc(-c2ccc(F)c(F)c2)ccc1=O)NC(=O)CCc1c(C)noc1C,-19.3,6.4,·,·,·,·,·
O=S(=O)(c1cccc(C(F)(F)F)c1)N1c2ccccc2-n2cccc2[C@H]1c1cccnc1,52.2,37.0,·,·,·,·,+
CCn1cc(C(=O)N2CCC(c3ccnc4ncnn34)CC2)cn1,-17.2,·,·,·,·,·,·
Cc1cc2ccccc2nc1SCC(=O)c1ccccc1,80.8*,9.0,·,·,·,·,·
COc1ccc(-c2nc3ccccc3n2Cc2ccccc2)cc1,68.5*,12.6,1.6,-34.0,-3.2,3.5,+
O=C(O)c1cc(C(=O)O)cc(N2C(=O)c3ccccc3C2=O)c1,86.9*,7.7,·,·,·,·,+
Cc1ccc(-n2nnnc2SCC(=O)Nc2ccc3c(c2)OCCO3)cc1,-29.4,8.1,·,·,·,·,·
CCSc1ccccc1C(=O)Nc1ccc([N+](=O)[O-])cc1OC,65.6*,-0.1,1.6,-23.9,-9.9,2.1,i
Cc1ccc(Cn2c(=O)n(Cc3ccco3)c(=O)c3ccccc32)cc1,67.7*,8.5,2.7,-13.6,-13.9,-4.4,+
COc1ccc(S(=O)(=O)NCC2CCCO2)cc1Cl (stereo unspecified),·,·,3.8,-8.9,·,2.3,·
CCc1cccc(C)c1NC(=O)CSc1nc2cc(OC)c(OC)cc2cc1C,50.4,16.1,·,·,·,·,·
O=C(Nc1ccccc1-c1nc2ccccc2s1)c1ccc(Br)o1,77.6*,12.6,1.9,-3.1,-5.8,-1.7,+
CCC1(C)Cc2ccccc2-c2nc3n(c(=O)c21)CCS3 (stereo unspecified),78.6*,11.9,6.6,3.9,2.0,-8.7,+
Nc1n[nH]c2c1C1(CCCCC1)Cc1ccccc1-2,74.0*,3.8,-3.5,-22.0,-17.7,9.5,+
COc1ccc(-c2nc3ccccn3c2NC2CCCC2)c(OC)c1,-11.1,10.9,·,·,·,·,·
C[C@H](Cn1nnc2ccccc21)NC(=O)CCn1cnc2ccccc21,-4.7,7.4,·,·,·,·,·
O=c1c2ccccc2n(Cc2ccc(Cl)cc2)c(=O)n1Cc1ccco1,50.8,4.2,0.6,-36.6,-11.4,-8.7,+
CCS(=O)(=O)N1Cc2ccccc2CC1C(=O)NCC12CC3CC(CC(C3)C1)C2 (stereo unspecified),7.9,2.3,-0.9,9.1,-3.0,0.4,·
SMILES,EP2 modulator,EP2 antag,NR2E3 ag-1,NR2E3 ag-2,Furin inh,GASC-1 inh,EP2 confirm
CCC1c2ccc(C)n2CCN1C(=O)Cn1cnc2sc(C)cc2c1=O (stereo unspecified),-26.1,9.4,·,·,·,·,·
Cc1nnc(SCC(=O)NC2CCCCC2)n1C1CCCCC1,52.9,15.0,1.4,-2.7,-18.1,6.0,i
Cc1cc2cc(CN(Cc3cccs3)Cc3nnnn3Cc3ccccc3)c(=O)[nH]c2cc1C,17.7,14.1,·,·,·,·,·
Cc1cccc(N(CC(=O)NC(C)(C)C)C(=O)c2snc(C(=O)NC3CCCCC3)c2N)c1C,-3.1,18.0,·,·,·,·,·
Cc1ccc2c3c(cccc13)-c1ccccc1C2=O,79.4*,5.1,-0.1,-25.5,-32.1,4.0,+
Cc1cc(C)c(N=C2CCCN2Cc2ccccc2)c(C#N)c1,77.9*,7.9,4.6,-4.0,-11.4,1.8,+
CC(=O)OC[C@@]1(O)C[C@@]23CCC4c5ccoc5CC[C@]4(C)C2CC[C@@H]1C3 (stereo partly specified),68.5*,8.9,·,·,·,·,i
CC1CCc2c(sc(N)c2C(=O)OC(C)C)C1 (stereo unspecified),68.3*,12.2,-1.3,-14.2,-13.3,1.0,i
Nc1c(C(=O)Nc2ccccc2F)sc2nc(Cc3ccccc3)cc(C(F)(F)F)c12,67.2*,15.4,-2.8,1.2,-10.7,1.7,i
CCOc1ccc(C(C)=O)cc1CC(C(N)=O)C(N)=O,68.8*,·,0.3,8.7,-22.0,23.3,i
CCN=C1S/C(=C\c2cc(OCC)c(O)cc2Br)C(=O)N1CC,48.7,10.6,-2.7,4.1,-8.6,24.2,·
Cc1cc(C)cc(N(C(=O)Cc2cccs2)C(C(=O)NC2CCCC2)c2ccncc2)c1 (stereo unspecified),6.5,9.7,·,·,·,·,·
COc1cc(OC)cc(-c2nc(N)n[nH]2)c1,68.3*,17.4,2.4,-3.9,-7.6,-3.7,i
Cc1ccc(-c2cc(N)c(=O)n(CC(=O)NC(C)C)n2)s1,-57.8,-0.1,·,·,·,·,·
CC(=O)Nc1nnc(CCN2CCCCC2)s1,72.0*,5.4,3.5,25.9,-7.3,-3.5,i
CCOC(=O)CSc1nc2cc3c(cc2cc1C)OCO3,58.4,7.4,3.9,-3.5,-29.9,0.3,·
O=C1C2C3c4ccccc4C(c4ccccc43)C2c2nc3ccccc3n21 (stereo unspecified),74.0*,13.0,-0.3,-9.3,-12.6,12.7,+
S=c1[nH]nc(-c2ccccc2)n1/N=C/c1ccc(-c2ccccc2Cl)o1,78.5*,13.8,-3.3,-13.4,-8.9,5.8,+
CN1c2ccccc2C(O)=C(C(=S)Nc2ccccc2)S1(=O)=O,-11.4,5.8,2.1,16.5,-5.4,?,·
C=CCOc1ccc(CN(C)c2ccc(S(=O)(=O)N3CCN(C)CC3)cc2[N+](=O)[O-])cc1,·,·,2.4,-4.0,·,5.5,·
Cc1cc(O)c(C=O)c2c1C(=O)Oc1c(COC(=O)/C=C/C(=O)O)c(O)c(C(=O)O)c(C)c1O2,62.9*,9.5,·,·,·,·,+
CCc1c(C)nc2ncnn2c1N1CCCC(C(=O)Nc2ccc(Br)cc2)C1 (stereo unspecified),-48.6,10.6,·,·,·,·,·
CCCn1ncc(CN2C[C@@H]3CCCN3C[C@H]2Cc2ccccc2)c1C,1.2,3.8,·,·,·,·,·
Cn1c(C(=O)OCC(=O)NC(C)(C)C)cc2occc21,-39.6,8.4,·,·,·,·,·
CCOCCCNCc1cc2c(C)nn(-c3ccc(F)cc3)c2[nH]c1=O,-18.1,7.6,·,·,·,·,·
